Data reported in ChEMBL document CHEMBL1123321, “Synthesis and evaluation of 2-substituted 1-methyl-1-(4-tolylsulfonyl)hydrazines as antineoplastic agents” (1986).

Legend:
Type in all cases: functional
[1] = test system: Mus musculus; experiment: Compound was evaluated for antineoplastic activity against mice bearing L1210 leukemia. Optimum effective daily dose administered once daily for 6 consecutive days
Outline: (§1)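 L1210 leukemia was carried and implanted ip in mice as in earlier work. Starting 24 h after implantation, drug was given ip once daily for 6 days across a range of doses, as a Tween 80/saline suspension. Survival was scored as %T/C, the mean survival of treated over control ×100.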

[2] = test system: Mus musculus; experiment: Compound was evaluated for antineoplastic activity against mice bearing […], Optimum effective daily dose administered once daily for 6 consecutive days
Outline: (§2)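 B16 melanoma tissue was dispersed in serum-free Fischer's medium (1 g per 5 mL), and 0.2 mL was implanted ip per mouse. Starting 24 h after implantation, drug was given ip once daily for 6 days across a range of doses, as a suspension in 20% aq. Tween 80 and isotonic saline. Groups were five mice; vehicle controls were included. %T/C was mean survival time of treated over control ×100.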

[3] = species: Mus musculus; experiment: Compound was evaluated for antineoplastic activity against mice bearing L1210 leukemia.; outline: as §1
[4] = species: Mus musculus; experiment: Compound was evaluated for antineoplastic activity against mice bearing B6 melanoma.; outline: as §2
[5] = species: Mus musculus; experiment: Compound was evaluated for antineoplastic activity against mice bearing L1210 leukemia. Average change in body weight from onset to termination of therapy..
Outline: (§3)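 In L1210-bearing mice, dosing was ip once daily for 6 days, beginning 24 h after implantation, with groups of five. The vehicle was a Tween 80/saline suspension. Body weight was recorded, and the read-out was the mean % change in body weight from the start to the end of therapy.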

[6] = species: Mus musculus; experiment: Compound was evaluated for antineoplastic activity against mice bearing B16 melanoma; outline: as §2
[7] = test system: Mus musculus; experiment: Compound was evaluated for antineoplastic activity against mice bearing B16 melanoma, optimum effective daily dose administered once daily for 6 consecutive days; outline: as §2
[8] = test system: Mus musculus; experiment: Compound was evaluated for antineoplastic activity against mice bearing L1210 leukemia, optimum effective daily dose administered once daily for 6 consecutive days; outline: as §1
[9] = species: Mus musculus; experiment: Compound was evaluated for antineoplastic activity against mice bearing L1210 leukemia. Average change in body weight from onset to termination of therapy; outline: as §3
[10] = species: Mus musculus; experiment: Compound was evaluated for antineoplastic activity against mice bearing B16 melanoma.; outline: as §2

| Structure (SMILES) | OD [1] [mg/kg] | OD [2] [mg/kg] | T/C [3] [%] | Average change in body weight [4] [%] | T/C [4] [%] | Average change in body weight [5] [%] | Average change in body weight [6] [%] | OD [7] [mg/kg] | OD [8] [mg/kg] | Average change in body weight [9] [%] | Max T/C [6] [%] | Average change in body weight [10] [%] |
| --- | --- | --- | --- | --- | --- | --- | --- | --- | --- | --- | --- | --- |
| Cc1ccc(S(=O)(=O)N(C)NSc2ccccc2[N+](=O)[O-])cc1 | 50 | 100 | 151 | -2 | 99 | 15.5 |  |  |  |  |  |  |
| Cc1ccc(S(=O)(=O)N(C)NP(=O)(Oc2ccccc2)Oc2ccccc2)cc1 | 150 | 100 | 99 | 7.4 | 91 | 20.9 |  |  |  |  |  |  |
| Cc1ccc(S(=O)(=O)N(C)NC(=O)c2ccccc2)cc1 | 50 | 150 | 167 | 6.8 | 96 | 7.5 |  |  |  |  |  |  |
| CCS(=O)(=O)NN(C)S(=O)(=O)c1ccc(C)cc1 |  |  |  |  |  |  | -1.1 | 50 |  |  |  |  |
| Cc1ccc(S(=O)(=O)N(C)NC(=O)c2ccc([N+](=O)[O-])cc2)cc1 | 100 | 50 | 133 | 3.9 | 97 | -6.3 |  |  |  |  |  |  |
| Cc1ccc(S(=O)(=O)N(C)NS(C)(=O)=O)cc1 |  |  |  |  |  |  | -1.9 | 10 | 30 | -7.9 |  |  |
| Cc1ccc(S(=O)(=O)N(C)NC(=O)/C=C/c2ccccc2)cc1 | 50 | 150 | 94 | 1.8 | 94 | 14.8 |  |  |  |  |  |  |
| Cc1ccc(S(=O)(=O)N(C)NS(=O)(=O)Cc2ccccc2)cc1 |  |  |  |  |  |  | -2.4 | 50 | 50 | 10.8 | 172 |  |
| Cc1ccc(S(=O)(=O)N(C)NP(=O)(c2ccccc2)c2ccccc2)cc1 | 50 | 150 | 100 | 0.7 | 112 | 5.8 |  |  |  |  |  |  |
| Cc1ccc(S(=O)(=O)NN(C)S(=O)(=O)c2ccc(C)cc2)cc1 |  |  |  |  |  |  |  | 150 | 50 | 3.7 |  | -2.7 |
